Experimental data from different studies.
pEC50, pIC50: −log10 of the molar value.
Organism: Plasmodium falciparum
Observed: parasite growth

| SMILES | assay | system | conditions | quantity | value |
| --- | --- | --- | --- | --- | --- |
| N=C(N)N/N=C/c1c(Cl)cccc1Cl | – | K1 | drug-resistant strain, blood stage | pIC50 | 6.03 |
| COc1cc(/C=C/C(=O)C(=Cc2ccccc2)C(=O)/C=C/c2ccc(O)c(OC)c2)ccc1O | – | K1 | drug-resistant strain, blood stage | pEC50 | 4.77 |
| N=C(CC(O)c1cc2c(F)cc(F)cc2c2cc(C(F)(F)F)ccc12)Nc1ccc(N2CCC(F)(F)CC2)cc1 (stereo not shown) | ELISA | 3D7 DD2 | blood stage | pIC50 | ~7.49 |
| CCN1CCN(Cc2ccc(Nc3nc4ccc(Oc5ccnc(NC(=O)C6CCN(C)CC6)c5)cc4n3C)cc2C(F)(F)F)CC1 | flow cytometry | DD2 | 72 h, blood stage | pIC50 | 7.25 |
| N=C(CC(O)c1cc2c(F)cc(F)cc2c2cc(C(F)(F)F)ccc12)N1CCC(F)(F)CC1 (stereo not shown) | ELISA | 3D7 | 72 h, blood stage | pIC50 | 7.84 |
| c1cc([C@H]2CC[C@]3(CC2)OO[C@]2(O3)C3CC4CC(C3)CC2C4)ccc1OCCN1CCOCC1 | – | W2 | drug-resistant strain, blood stage | pIC50 | 7.96 |
| CCN(CC)CCCC(C)Nc1ccnc2cc(Cl)ccc12 (stereo not shown) | – | K1 | drug-resistant strain | pIC50 | 7.04 |
| Cc1cc(F)cc(C)c1NC(=N)CC(O)c1cc2c(F)cc(F)cc2c2cc(C(F)(F)F)ccc12 (stereo not shown) | ELISA | 3D7 | 72 h, blood stage | pIC50 | 7.94 |
| C[C@@H]1CC[C@H]2[C@@H](C)C(=O)O[C@@H]3O[C@@]4(C)CC[C@@H]1[C@]32OO4 | SYBR Green | 3D7 | blood stage | pIC50 | 7.71 |
| COc1cc(/C=C/C(=O)C(=Cc2ccc(O)cc2)C(=O)/C=C/c2ccc(O)c(OC)c2)ccc1O | – | K1 | drug-resistant strain, blood stage | pEC50 | 4.88 |
| N=C(CC(O)c1cc2c(F)cc(F)cc2c2cc(C(F)(F)F)ccc12)Nc1ccc(-c2ccc(F)cc2)cc1 (stereo not shown) | ELISA | 3D7 DD2 | blood stage | pIC50 | ~8.30 |
| COc1cc(/C=C/C(=O)C(=Cc2cccc(O)c2)C(=O)/C=C/c2ccc(O)c(OC)c2)ccc1O | – | K1 | drug-resistant strain, blood stage | pEC50 | 4.96 |
| CC(=O)[C@@]1(O)[C@H](O)C[C@H]2[C@@H]3CCC4=CC(=O)CC[C@]4(C)[C@H]3CC[C@@]21C | – | DD2 | drug-resistant strain, blood stage | pIC50 | 6.21 |
| COc1cc(C=C(C(=O)/C=C/c2ccc(O)c(OC)c2)C(=O)/C=C/c2ccc(O)c(OC)c2)ccc1O | – | K1 | drug-resistant strain, blood stage | pEC50 | 4.72 |
| CCCCN(CCCC)C(=N)CC(O)c1cc2c(F)cc(F)cc2c2cc(C(F)(F)F)ccc12 (stereo not shown) | ELISA | 3D7 | 72 h, blood stage | pIC50 | 5.95 |
| CCCCCCCCNC(C)C(O)c1ccc(SC(C)C)cc1 (stereo not shown) | – | DD2 | drug-resistant strain, blood stage | pIC50 | 7.20 |
| CC(C)(C)CNC(=N)CC(O)c1cc2c(F)cc(F)cc2c2cc(C(F)(F)F)ccc12 (stereo not shown) | ELISA | 3D7 | 72 h, blood stage | pIC50 | 5.22 |
| CO[C@H]1/C=C/O[C@@]2(C)Oc3c(C)c(O)c4c(O)c(c(/C=N/N5CCN(C)CC5)c(O)c4c3C2=O)NC(=O)/C(C)=C\C=C\[C@H](C)[C@H](O)[C@@H](C)[C@@H](O)[C@@H](C)[C@H](OC(C)=O)[C@@H]1C | – | K1 | drug-resistant strain, blood stage | pIC50 | 7.48 |
| COc1cc(/C=C/c2cc(/C=C/c3ccc(O)c(OC)c3)n(-c3cccc([N+](=O)[O-])c3)n2)ccc1O | – | K1 | drug-resistant strain, blood stage | pEC50 | 4.78 |
